≈ marks a conversion by molar mass, not a printed value. Calls of active or inactive are those of the source. The rule behind the calls is not given here.
Key:
Neuro2a [1] = experiment: Activation of voltage-gated sodium channel in mouse Neuro2a cells at 20 ug/ml after 16 hrs by MTT assay; format: cell-based
Procedure, shortened: (§1)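 Neuro2a cells plated at 3.0×10^5 cells/mL in RPMI 1640 with 10% FBS and 1% pen/strep, 200 µL/well, recovered overnight (37 °C, 5% CO2). DMSO stocks (10 mg/mL) diluted in serum-free RPMI to a final 20 µg/mL. Bottom half of plate got 5 mM ouabain plus 150 µM veratridine in PBS/5 mM HCl; top half PBS/HCl only for general toxicity. Brevetoxin-2 positive control. MTT after ~16 h, read at 570/630 nm.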

Staphylococcus aureus = experiment: Antibacterial activity against methicillin-resistant Staphylococcus aureus after 24 hrs by optical density method; format: functional
Procedure, shortened: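 MRSA grown on GYT medium for 24 h at 37 °C, then inoculated into GYT medium containing serial dilutions of compound and incubated 24 h at 37 °C. Growth read as optical density at 600 nm. MIC taken as the lowest concentration inhibiting bacterial growth.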

NCI-H460 = experiment: Cytotoxicity against human H460 cells after 48 hrs by MTT assay; format: functional, cell-based
Procedure, shortened: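 H-460 cells at 3.33×10^4 cells/mL in RPMI 1640 with FBS and 1% pen/strep, 180 µL/well, recovered overnight (37 °C, 5% CO2). DMSO stocks (10 mg/mL) diluted in serum-free RPMI to final 30 or 3 µg/mL; serum-free medium as negative control. ~48 h incubation, then MTT, absorbance read at 570 and 630 nm.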

Neuro2a [2] = experiment: Inhibition of voltage-gated sodium channel in mouse Neuro2a cells at 20 ug/ml after 24 hrs by MTT assay; format: cell-based
Artemia salina = experiment: Toxicity in Artemia salina after 24 hrs; format: organism-based
Procedure, shortened: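 Artemia salina eggs hatched over 24 h; about 20 nauplii in ~0.5 mL seawater added per well holding sample in 50 µL EtOH plus 4.5 mL artificial seawater. Final concentrations 1, 5 and 25 ppm, controls and samples in triplicate. Live and dead counted after 24 h at 28 °C.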

[3] = Activation of voltage-gated sodium channel in mouse Neuro2a cells after 16 hrs by MTT assay; format: cell-based; details: N2a; procedure, shortened: as §1

O=S(=O)(O)Oc1ccc(Oc2c(Br)cc(Oc3ccc(O)c(Br)c3)cc2Oc2ccc(Br)cc2Br)c(Br)c1Oc1ccc(Br)cc1Br
Activity (Neuro2a [1]): inactive | Activity (Staphylococcus aureus): inactive | Activity (NCI-H460): inactive | inhibition (Neuro2a [2]): inactive

O=S(=O)(O)Oc1ccc(Oc2cc(Br)c(Oc3ccc(O)c(Oc4ccc(Br)cc4Br)c3Br)c(Oc3ccc(Br)cc3Br)c2)cc1Br
Activity (Neuro2a [1]): inactive | Activity (Staphylococcus aureus): inactive | Activity (NCI-H460): inactive | inhibition (Neuro2a [2]): inactive

Oc1ccc(Oc2cc(Br)c(Oc3ccc(O)c(Oc4ccc(Br)cc4Br)c3Br)c(Oc3ccc(Br)cc3Br)c2)cc1Br [CROSSBYANOL A]
Activity (Artemia salina; artemia salina, in vivo, 24 h): Non-toxic | IC50 [3]: 20 µg/mL (≈ 19.4 µM) | Activity (Staphylococcus aureus): inactive | IC50 (NCI-H460; NCI-H460, 48 h): 30 µg/mL (≈ 29.1 µM) | inhibition (Neuro2a [2]): inactive

O=S(=O)(O)Oc1ccc(Oc2cc(Br)c(Oc3ccc(OS(=O)(=O)O)c(Oc4ccc(Br)cc4Br)c3Br)c(Oc3ccc(Br)cc3Br)c2)cc1Br [CROSSBYANOL B]
Activity (Neuro2a [1]): inactive | IC50 (Artemia salina): 2.8 ppm | MIC (Staphylococcus aureus): 2 µg/mL (≈ 1.68 µM) | Activity (NCI-H460): inactive | inhibition (Neuro2a [2]): inactive

Source: ChEMBL document CHEMBL1157068, “Crossbyanols A-D, toxic brominated polyphenyl ethers from the Hawai'ian bloom-forming Cyanobacterium Leptolyngbya crossbyana” (J Nat Prod, 2010)
